In ChEMBL document CHEMBL1150307, “Design, synthesis and evaluation of novel sulfonyl pyrrolidine derivatives as matrix metalloproteinase inhibitors” (Bioorg Med Chem, 2008):

Legend:
Aminopeptidase N = Aminopeptidase N (Homo sapiens, UniProt P15144); experiment: Inhibition of aminopeptidase N
How it was run: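 Enzyme and inhibitor were preincubated in sodium phosphate buffer (50 mM, pH 7.2) for 30 min at 37 °C. L-leucine p-nitroanilide was then added and incubated a further 60 min at 37 °C. Absorbance at 405 nm was used to calculate inhibition rates.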

[1] = biological target: 72 kDa type IV collagenase (Homo sapiens, UniProt P08253); experiment: Inhibition of MMP2
Chain of 72 kDa type IV collagenase (P08253 whole entry): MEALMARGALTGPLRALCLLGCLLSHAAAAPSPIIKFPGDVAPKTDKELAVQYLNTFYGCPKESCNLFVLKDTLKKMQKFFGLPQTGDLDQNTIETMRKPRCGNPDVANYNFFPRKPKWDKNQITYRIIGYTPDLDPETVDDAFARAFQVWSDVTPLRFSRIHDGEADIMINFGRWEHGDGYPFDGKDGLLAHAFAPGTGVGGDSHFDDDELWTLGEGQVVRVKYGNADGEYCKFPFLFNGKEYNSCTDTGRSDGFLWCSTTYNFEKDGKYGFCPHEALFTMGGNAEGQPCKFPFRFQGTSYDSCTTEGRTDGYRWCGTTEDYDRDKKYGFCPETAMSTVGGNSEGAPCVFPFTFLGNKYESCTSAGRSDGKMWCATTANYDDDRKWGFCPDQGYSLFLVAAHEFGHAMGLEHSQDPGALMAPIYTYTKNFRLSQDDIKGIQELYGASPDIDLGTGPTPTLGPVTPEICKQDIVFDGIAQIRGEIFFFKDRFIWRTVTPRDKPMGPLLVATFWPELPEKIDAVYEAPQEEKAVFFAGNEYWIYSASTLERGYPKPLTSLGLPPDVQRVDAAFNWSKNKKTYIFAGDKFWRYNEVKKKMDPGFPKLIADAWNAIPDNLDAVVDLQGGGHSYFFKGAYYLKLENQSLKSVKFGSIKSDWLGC
How it was run: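 Run in borate buffer (50 mM, pH 8.5) with succinylated gelatin as substrate. Enzyme and inhibitor were preincubated 30 min at 37 °C, then substrate was added for 60 min at 37 °C. Picrylsulfonic acid (0.03%) was added for 20 min at room temperature. Absorbance was read at 450 nm, and % inhibition was calculated against uninhibited and blank wells.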

Chain of Aminopeptidase N (P15144 whole entry): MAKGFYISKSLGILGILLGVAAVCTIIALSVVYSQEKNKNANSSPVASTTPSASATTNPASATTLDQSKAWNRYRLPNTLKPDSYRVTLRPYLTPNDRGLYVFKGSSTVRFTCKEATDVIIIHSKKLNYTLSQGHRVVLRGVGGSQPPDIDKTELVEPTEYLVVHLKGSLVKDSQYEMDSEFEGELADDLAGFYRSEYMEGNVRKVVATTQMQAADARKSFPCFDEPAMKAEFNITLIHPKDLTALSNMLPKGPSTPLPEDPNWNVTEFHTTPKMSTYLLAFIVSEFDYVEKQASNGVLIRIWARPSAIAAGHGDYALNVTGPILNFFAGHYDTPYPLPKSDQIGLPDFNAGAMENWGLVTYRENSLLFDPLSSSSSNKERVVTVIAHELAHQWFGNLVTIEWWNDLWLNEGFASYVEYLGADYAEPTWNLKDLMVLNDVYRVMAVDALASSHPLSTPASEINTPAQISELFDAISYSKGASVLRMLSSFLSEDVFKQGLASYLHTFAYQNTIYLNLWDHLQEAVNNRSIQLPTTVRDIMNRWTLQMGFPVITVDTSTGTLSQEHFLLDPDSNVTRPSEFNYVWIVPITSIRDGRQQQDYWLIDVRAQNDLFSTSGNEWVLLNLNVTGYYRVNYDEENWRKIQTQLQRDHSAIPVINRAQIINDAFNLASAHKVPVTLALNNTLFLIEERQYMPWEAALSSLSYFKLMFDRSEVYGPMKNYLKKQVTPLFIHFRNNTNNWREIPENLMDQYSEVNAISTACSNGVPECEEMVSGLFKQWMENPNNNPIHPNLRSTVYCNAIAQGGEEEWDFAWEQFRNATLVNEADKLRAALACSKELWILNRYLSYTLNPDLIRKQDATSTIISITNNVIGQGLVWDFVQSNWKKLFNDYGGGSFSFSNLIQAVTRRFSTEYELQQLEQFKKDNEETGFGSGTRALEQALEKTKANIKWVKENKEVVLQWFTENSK

SMILES | IC50 (Aminopeptidase N) | IC50 [1]
COc1ccc(/C=C/C(=O)N2C[C@@H](NC(=O)c3cccnc3)C[C@H]2C(=O)NO)cc1OC | 142 µM | 0.009 µM
COC(=O)[C@@H]1CC2(CN1S(=O)(=O)c1ccc(C)cc1)OCCCO2 | 174 µM | 0.2 µM
COC(=O)[C@@H]1CC2(CN1S(=O)(=O)c1ccc(C)cc1)OCCCCO2 | 124 µM | 0.3 µM
COC(=O)[C@@H]1CC2(CN1S(=O)(=O)c1ccccc1)OCCO2 | 151 µM | 0.2 µM
O=C(NO)[C@@H]1CC2(CN1S(=O)(=O)c1ccccc1)OCCCCO2 | 107 µM | 0.012 µM
Cc1ccc(S(=O)(=O)N2CC3(C[C@H]2C(=O)NO)OCCCCO3)cc1 | 73.2 µM | 0.008 µM
O=C(NO)[C@@H]1CC2(CN1S(=O)(=O)c1ccccc1)OCCO2 | 57.8 µM | 0.008 µM
O=C(NO)[C@@H]1CC2(CN1S(=O)(=O)c1ccccc1)OCCCO2 | 82.7 µM | 0.011 µM
COC(=O)[C@@H]1CC(=O)CN1S(=O)(=O)c1ccc(C)cc1 | 54.9 µM | 0.4 µM
COC(=O)[C@@H]1CC2(CN1S(=O)(=O)c1ccccc1)OCCCCO2 | 135 µM | 1.5 µM
COC(=O)[C@@H]1CC(=O)CN1S(C)(=O)=O | 92.6 µM | 9.5 µM
COC(=O)[C@@H]1CC2(CN1S(=O)(=O)c1ccccc1)OCCCO2 | 168 µM | 1.1 µM
COC(=O)[C@@H]1CC(=O)CN1S(=O)(=O)c1ccccc1 | 75.8 µM | 2 µM
Cc1ccc(S(=O)(=O)N2CC3(C[C@H]2C(=O)NO)OCCO3)cc1 | 48.5 µM | 0.003 µM
COC(=O)[C@@H]1CC2(CN1S(=O)(=O)c1ccc(C)cc1)OCCO2 | 156 µM | 0.1 µM
Cc1ccc(S(=O)(=O)N2CC3(C[C@H]2C(=O)NO)OCCCO3)cc1 | 61.8 µM | 0.006 µM
COC(=O)[C@@H]1C[C@@H](O)CN1S(C)(=O)=O (relative stereo) | 41.6 µM | 7.1 µM
COC(=O)[C@@H]1C[C@@H](O)CN1S(=O)(=O)c1ccccc1 (relative stereo) | 53.8 µM | 0.8 µM
COC(=O)[C@@H]1C[C@@H](O)CN1S(=O)(=O)c1ccc(C)cc1 (relative stereo) | 38.4 µM | 0.1 µM
